Assay results: ChEMBL document CHEMBL3244396, “Synthesis and antileukemic activity of 5-substituted 2,3-dihydro-6,7-bis(hydroxymethyl)-1H-pyrrolizine diesters” (J Med Chem, 1977)

What was measured:
P388 [1] = assay: Antitumor activity against mouse P388 cells allografted in female CDF1 mouse assessed as change in body weight at 100 mg/kg, ip administered daily for 9 days as saline with Tween-80 solution starting 24 hrs after tumor inoculation; format: functional; conditions: route intraperitoneal
Procedure, shortened: (§1)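 Ascitic fluid carrying P388 cells was inoculated ip. Compound was given ip in nine daily doses, starting 24 h after inoculation, in Klucel (hydroxypropylcellulose) suspension or in saline with Tween-80. Body-weight difference (treated minus control) was recorded on day 5. Survival was scored as %T/C of median survival time, and 30-day survival counted as cure.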

P388 [2] = assay: Antitumor activity against mouse P388 cells allografted in female CDF1 mouse assessed as change in body weight at 27 mg/kg, ip administered daily for 9 days as saline with Tween-80 solution starting 24 hrs after tumor inoculation; format: functional; conditions: route intraperitoneal; procedure, shortened: as §1
P388 [3] = assay: Antitumor activity against mouse P388 cells allografted in female CDF1 mouse assessed as disease cures by measuring 30-days host survival at 200 mg/kg, ip administered daily for 9 days as saline with Tween-80 solution starting 24 hrs after tumor inoculation relative to control; format: functional; conditions: route intraperitoneal
Procedure, shortened: (§2)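 P388 ascitic cell inoculum given ip to CDF1 mice of the sex in each line. Nine daily ip doses in saline with Tween-80 as vehicle, starting 24 h after inoculation. Median survival time expressed as %T/C (>125 significant); "cure" defined as 30-day survival.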

P388 [4] = assay: Antitumor activity against mouse P388 cells allografted in female CDF1 mouse assessed as change in body weight at 13.5 mg/kg, ip administered daily for 9 days as saline with Tween-80 solution starting 24 hrs after tumor inoculation; format: functional; conditions: route intraperitoneal; procedure, shortened: as §1
Mus musculus [5] = assay: Toxicity in female CDF1 mouse allografted with mouse P388 cells assessed as animal survival at 27 mg/kg, ip administered daily for 9 days as saline with Tween-80 solution starting 24 hrs after tumor inoculation; format: organism-based; set-up: dose 27 mg/kg, route intraperitoneal; conditions: in vivo
Procedure, shortened: (§3)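 P-388 leukemia ascitic fluid implanted ip. Compound dosed ip in saline with Tween-80 vehicle, once daily for nine doses from 24 h after tumor inoculation. Acute toxicity scored as toxicity-day survivors per group. Survival was followed up to 30 days, with 30-day survival counted as "cure". Follows NCI screening protocols.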

P388 [6] = assay: Antitumor activity against mouse P388 cells allografted in female CDF1 mouse assessed as disease cures by measuring 30-days host survival at 54 mg/kg, ip administered daily for 9 days as saline with Tween-80 solution starting 24 hrs after tumor inoculation relative to control; format: functional; conditions: route intraperitoneal; procedure, shortened: as §2
P388 [7] = assay: Antitumor activity against mouse P388 cells allografted in female CDF1 mouse assessed as disease cures by measuring 30-days host survival at 400 mg/kg, ip administered daily for 9 days as saline with Tween-80 solution starting 24 hrs after tumor inoculation relative to control; format: functional; conditions: route intraperitoneal; procedure, shortened: as §2
Mus musculus [8] = assay: Toxicity in female CDF1 mouse allografted with mouse P388 cells assessed as animal survival at 400 mg/kg, ip administered daily for 9 days as saline with Tween-80 solution starting 24 hrs after tumor inoculation; format: organism-based; set-up: dose 400 mg/kg, route intraperitoneal; conditions: in vivo; procedure, shortened: as §3
Mus musculus [9] = assay: Toxicity in female CDF1 mouse allografted with mouse P388 cells assessed as animal survival at 13.5 mg/kg, ip administered daily for 9 days as saline with Tween-80 solution starting 24 hrs after tumor inoculation; format: organism-based; set-up: dose 13.5 mg/kg, route intraperitoneal; conditions: in vivo; procedure, shortened: as §3
P388 [10] = assay: Antitumor activity against mouse P388 cells allografted in female CDF1 mouse assessed as disease cures by measuring 30-days host survival at 27 mg/kg, ip administered daily for 9 days as saline with Tween-80 solution starting 24 hrs after tumor inoculation relative to control; format: functional; conditions: route intraperitoneal; procedure, shortened: as §2
P388 [11] = assay: Antitumor activity against mouse P388 cells allografted in female CDF1 mouse assessed as change in body weight at 200 mg/kg, ip administered daily for 9 days as saline with Tween-80 solution starting 24 hrs after tumor inoculation; format: functional; conditions: route intraperitoneal; procedure, shortened: as §1
P388 [12] = assay: Antitumor activity against mouse P388 cells allografted in female CDF1 mouse assessed as change in body weight at 400 mg/kg, ip administered daily for 9 days as saline with Tween-80 solution starting 24 hrs after tumor inoculation; format: functional; conditions: route intraperitoneal; procedure, shortened: as §1
Mus musculus [13] = assay: Toxicity in female CDF1 mouse allografted with mouse P388 cells assessed as animal survival at 100 mg/kg, ip administered daily for 9 days as saline with Tween-80 solution starting 24 hrs after tumor inoculation; format: organism-based; set-up: dose 100 mg/kg, route intraperitoneal; conditions: in vivo; procedure, shortened: as §3
P388 [14] = assay: Antitumor activity against mouse P388 cells allografted in female CDF1 mouse assessed as disease cures by measuring 30-days host survival at 13.5 mg/kg, ip administered daily for 9 days as saline with Tween-80 solution starting 24 hrs after tumor inoculation relative to control; format: functional; conditions: route intraperitoneal; procedure, shortened: as §2
Mus musculus [15] = assay: Toxicity in female CDF1 mouse allografted with mouse P388 cells assessed as animal survival at 54 mg/kg, ip administered daily for 9 days as saline with Tween-80 solution starting 24 hrs after tumor inoculation; format: organism-based; set-up: dose 54 mg/kg, route intraperitoneal; conditions: in vivo; procedure, shortened: as §3
P388 [16] = assay: Antitumor activity against mouse P388 cells allografted in female CDF1 mouse assessed as change in body weight at 54 mg/kg, ip administered daily for 9 days as saline with Tween-80 solution starting 24 hrs after tumor inoculation; format: functional; conditions: route intraperitoneal; procedure, shortened: as §1
P388 [17] = assay: Antitumor activity against mouse P388 cells allografted in female CDF1 mouse assessed as disease cures by measuring 30-days host survival at 100 mg/kg, ip administered daily for 9 days as saline with Tween-80 solution starting 24 hrs after tumor inoculation relative to control; format: functional; conditions: route intraperitoneal; procedure, shortened: as §2
Mus musculus [18] = assay: Toxicity in female CDF1 mouse allografted with mouse P388 cells assessed as animal survival at 200 mg/kg, ip administered daily for 9 days as saline with Tween-80 solution starting 24 hrs after tumor inoculation; format: organism-based; set-up: dose 200 mg/kg, route intraperitoneal; conditions: in vivo; procedure, shortened: as §3

With `OCc1c(CO)c(-c2ccc(Cl)c(Cl)c2)n2c1CCC2` the Activity (P388 [1]) was 0.5 g, the Activity (P388 [2]) was -0.3 g and the T/C (P388 [3]) was 116%. For the same compound, the Activity (P388 [4]) was 0 g, the Activity (Mus musculus [5]) was “Non-toxic” and the T/C (P388 [6]) was 109%. For the same compound, the T/C (P388 [7]) was 127%, the Activity (Mus musculus [8]) was “Non-toxic” and the Activity (Mus musculus [9]) was “Non-toxic”. The T/C (P388 [10]) was 109%, the Activity (P388 [11]) was -0.9 g and the Activity (P388 [12]) was -1 g. For the same compound, the Activity (Mus musculus [13]) was “Non-toxic”, the T/C (P388 [14]) was 107% and the Activity (Mus musculus [15]) was “Non-toxic”. For the same compound, the Activity (P388 [16]) was -0.6 g, the T/C (P388 [17]) was 116% and the Activity (Mus musculus [18]) was “Non-toxic”.
